Measurements from PubChem BioAssay AID465 (The Scripps Research Institute Molecular Screening Center, 2006).
Out of some 62,000 compounds screened, about 130 (0.21%) were called active.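 The calls were made as follows: active = inhibition above the mean of all tested compounds plus 3 SD (cut at about 40% in these data); inactive = the rest.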 This excerpt belongs to a sample that is enriched for actives.

Test: inhibitors of PMA/ionomycin-induced NF-kB reporter, primary screen, antigen receptor NF-kB inhibitor project, cell-based, HEK-293 luciferase reporter, luminescence (AID 465);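 also: 0% = stimulated DMSO wells and 100% = 10 µM reference inhibitor 5653914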
Details: HEK-293 NF-kB luciferase reporter, at 3 µM, hits give high values
Method in brief: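 Material: HEK-293 cells with stable firefly luciferase reporter driven by four HIV NF-kB elements / Also added: PMA plus ionomycin mix as NF-kB-activating stimulus / Compound dosing: 3 µM once, 0.30% DMSO / Times: 1 h pretreatment, 16 h stimulation, 37 °C / Signal: luminescence / Evaluation: per-plate % inhibition versus controls / Benchmarks: DMSO and 10 µM reference inhibitor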

Row | Compound | inhibition
1 | O=C(Cc1cccs1)N1CCCC(c2nc(-c3ccc(S(=O)(=O)N4CCCC4)cc3)no2)C1 (configuration not stated) | 6.1% (inactive)
2 | CC(C)(C)NC(=O)Cn1nnc(-c2ccccc2Cl)n1 | -10.7% (inactive)
3 | O=C(Nc1cnccn1)c1cccnc1 | 14.9% (inactive)
4 | COCc1[nH]nc2c1C(C1C=CCCC1)C(C#N)=C(N)O2 (configuration not stated) | -9.1% (inactive)
5 | COc1ccccc1NC(=O)CN1CCN(S(=O)(=O)c2ccc(Br)cc2)CC1 | 4.2% (inactive)
6 | Cc1cc(Cl)c(S(=O)(=O)NCCC(=O)O)cc1OCC(N)=O | 1.4% (inactive)
7 | Cc1[nH]c2ccc(S(N)(=O)=O)cc2c1C | 14.3% (inactive)
8 | CCCn1c(SCC(=O)Nc2cccc(C(=O)OCC)c2)nnc1-c1ccoc1C | -4.2% (inactive)
9 | O=C(NCc1ccco1)c1cc2sccc2n1Cc1ccc(F)cc1 | 19.8% (inactive)
10 | CC(=O)N1CCN(c2ccc(NCc3ccc(C(C)C)cc3)cc2)CC1 | -0.9% (inactive)
11 | CCC1Oc2ccc(Cl)cc2N(CC(=O)O)C1=O (configuration not stated) | 10.2% (inactive)
12 | O=C(NC(=O)c1ccc(Cl)c(Cl)c1)OC1CCS(=O)(=O)C1 (configuration not stated) | 21.6% (inactive)
13 | Cc1[nH]c2ccccc2c1C(=O)CSCC(=O)O | 16% (inactive)
14 | COC(=O)c1ccccc1NC(=O)c1ccccc1NS(C)(=O)=O | 14.9% (inactive)
15 | CCc1c(C)nc2cc(-c3cccs3)[nH]n2c1=O | 0.4% (inactive)
16 | CCCOC(=O)Cc1c(O)c2ccccc2[nH]c1=O | 6.5% (inactive)
17 | CCNC(=O)CCc1nc(-c2ccc(C(C)(C)C)cc2)no1 | 79.1% (active)
18 | CCCCN=C(N)/C(C(=O)OCC)=C(\O)c1ccc(OC)cc1 | 7.4% (inactive)
19 | Cc1cccc(-n2c(N)c(C(=O)N3CCN(C)CC3)sc2=S)c1 | 8.2% (inactive)
20 | CCCC(NC(=O)c1ccccc1)c1nc2ccccc2n1Cc1ccc(C(=O)OC)o1 (configuration not stated) | 17.4% (inactive)
21 | CCCC(CCC(=O)OC)(C(=O)OCC)c1csc(N)n1 (configuration not stated) | 2.1% (inactive)

Row | Compound | inhibition
22 | Cc1cccc2cc(CN(Cc3ccc4c(c3)OCO4)Cc3nnnn3C3CCCC3)c(=O)[nH]c12 | 26.6% (inactive)
23 | Cc1ccccc1CSCC(=O)NC(=O)NC(C)(C)C | -1.2% (inactive)
24 | CCCCCN(C(=O)NC(=O)Nc1ccccc1OC)S(C)(=O)=O | 7.9% (inactive)
25 | CC1(C)NC(=O)N(CCOc2cccc(Oc3ccccc3)c2)C1=O | 21.8% (inactive)
26 | Cn1c(=O)n(C)c2cc(C(=O)Nc3ccc4c(c3)OCO4)ccc21 | 40.7% (active)
27 | CCOC(=O)N1CCC(NC(=O)Cn2cc3c(n2)CCCCC3)CC1 | 17.8% (inactive)
28 | O=C(NCCN1CCOCC1)[C@H](Cc1ccccc1)N1C(=O)c2ccccc2C1=O | 3.6% (inactive)
29 | COc1ccc(C(=O)Nc2ccc3c(c2)OCO3)cc1OC | -6.2% (inactive)
30 | CC(C)C(=O)N1CCN(CCN=CC2=C(O)CC(c3ccco3)CC2=O)CC1 (configuration not stated) | 9.5% (inactive)
31 | COC(=O)c1ccc(NC(=O)CN(c2ccc(C)cc2)S(=O)(=O)c2c(C)n[nH]c2C)cc1 | 21.2% (inactive)
32 | CCCCOc1ccc(-c2nnc(-c3ccco3)o2)cc1 | -34% (inactive)
33 | CCCS(=O)(=O)C(=C1Nc2ccccc2N1)S(=O)(=O)CCC | 3.3% (inactive)
34 | O=C(c1ccco1)N1CCN(C(=O)c2ccc(COc3ccc(F)cc3)o2)CC1 | 7% (inactive)
35 | Cc1ccc(C)n1-c1ccncc1 | 4.5% (inactive)
36 | CCOC(=O)c1cccc(NC(=O)C2CCCN(S(=O)(=O)c3cnc[nH]3)C2)c1 (configuration not stated) | 11.6% (inactive)
37 | Oc1c(C(c2cccs2)N2CCN(c3ccc(F)cc3)CC2)sc2ncnn12 (configuration not stated) | -1% (inactive)
38 | O=C(CN1C(=O)NC2(CCCCC2)C1=O)NCCC1=CCCCC1 | 17.4% (inactive)
39 | O=S(=O)(/C=C/c1ccccc1)NCCc1ccccn1 | 3.3% (inactive)
40 | COc1ccc(O)c(C(=O)c2cnc3onc(C(C)C)c3c2)c1 | 8.8% (inactive)
41 | CC1C(c2ccccc2)=[N+]([O-])C2(CCCC2)N1O (configuration not stated) | 5.7% (inactive)
42 | O=C(O)c1cccc2c1C(=O)N(C1CCCCC1)C2 | 8.4% (inactive)

Row | Compound | inhibition
43 | Cc1nc(C)c(C(=O)Nc2ccc(C)c(F)c2)o1 | 19.9% (inactive)
44 | COc1cc(Cl)c(C)cc1NC(=O)CSc1nnc(-c2ccco2)n1CC(C)C | 14.8% (inactive)
45 | CCCCOc1ccc(-c2ncc(C(=O)OCC)c(N)n2)cc1 | 5.2% (inactive)
46 | COc1ccc2c(c1)CCc1c(C(=O)Nc3c(C)n(C)n(-c4ccccc4)c3=O)noc1-2 | 23.3% (inactive)
47 | Cc1cc(C)c(NC(=O)CS(=O)CC(=O)Nc2cccnc2)c(C)c1 (configuration not stated) | 18.1% (inactive)
48 | COc1cccc(NC(=O)Cn2cnc3sc(C)c(S(=O)(=O)N4CCN(C)CC4)c3c2=O)c1 | 11.9% (inactive)
49 | CCOc1ncccc1C(=O)OCc1cn2cc(Cl)ccc2n1 | 7.4% (inactive)
50 | COC(=O)c1ccc2c(=O)n(CC3CCCO3)c(=S)[nH]c2c1 (configuration not stated) | 12.2% (inactive)
51 | CCN(CC)S(=O)(=O)c1cc(C(=O)Nc2ccccn2)ccc1C | -11.3% (inactive)
52 | O=C(CCn1c(=O)oc2ccccc21)Nc1ccon1 | 6.5% (inactive)
53 | CC1CN(C(=O)CN2C(=O)NC(C)(c3ccccc3)C2=O)CC(C)O1 (configuration not stated) | 6.5% (inactive)
54 | CC(C)Cc1ccc(S(=O)(=O)N2CCN(C(=O)c3ccco3)CC2)cc1 | 9.1% (inactive)
55 | CCOC(=O)c1c(C)[nH]c(C(=O)NCc2ccccc2OC)c1C | -10.8% (inactive)
56 | CC(=O)c1c(C)n([O-])c2ccccc2[n+]1=O | 12.7% (inactive)
57 | O=C(CSc1ncccn1)NC(=O)NCc1ccccc1 | 13.2% (inactive)
58 | COc1ccc(-c2nnc(SC(=O)N3c4ccccc4Sc4ccccc43)o2)cc1 | 9.5% (inactive)
59 | COc1cccc(N(CC(=O)Nc2cccc(F)c2)S(C)(=O)=O)c1 | 22.4% (inactive)
60 | C=CCNC(=O)c1cc(-c2ccccc2O)on1 | -6.4% (inactive)
61 | O=S(=O)(NCc1cccnc1)c1ccc(Br)s1 | 10.6% (inactive)
62 | CC(=O)Nc1cc(C(=O)O)ccc1S(=O)(=O)c1ccc(Cl)cc1 | 15% (inactive)
63 | N#CCCn1cnc2ccccc21 | 13.5% (inactive)

Row | Compound | inhibition
64 | CCOc1ccc(OCC)c(NC(=O)C(NS(=O)(=O)c2ccc3c(c2)oc(=O)n3C)C(C)C)c1 (configuration not stated) | 12.5% (inactive)
65 | CS(=O)(=O)N1CCN(C(=O)Cc2ccccc2)CC1 | 5.7% (inactive)
66 | O=C(c1cccc(C(=O)N2CCc3ccccc32)n1)N1CCc2ccccc21 | 1.5% (inactive)
67 | Cc1cccc(NC(=O)c2ccc3ccccc3n2)n1 | -33.4% (inactive)
68 | Cc1csc(NC(=O)C2CCCN2C(=O)OCC(C)C)n1 (configuration not stated) | 3.7% (inactive)
69 | O=C(C(NS(=O)(=O)c1cccc2nsnc12)c1ccccc1)N1CCN(c2ccccn2)CC1 (configuration not stated) | 10.9% (inactive)
70 | O=C(NCCN=C1NS(=O)(=O)c2ccccc21)c1ccc(S(=O)(=O)N2CCOCC2)cc1 | 11.1% (inactive)
71 | Cc1ccc(NC(=O)CCNS(=O)(=O)c2ccc3c(c2)oc(=O)n3C)cc1C | 13.6% (inactive)
72 | O=c1cccc(-c2ccc(Br)cc2)o1 | 10.6% (inactive)
73 | CC(Sc1nncs1)C(=O)NCc1ccc2c(c1)OCO2 (configuration not stated) | -5.2% (inactive)
74 | O=C(NCCCCO)C(F)(F)C(F)(F)C(F)(F)C(=O)NCCCCO | 13.3% (inactive)
75 | CC1(C)CC(=O)C2=C(C1)NCN(CCCN1CCOCC1)C2 | 3.7% (inactive)
76 | COc1ccc(-c2nnn(Cc3nc(N)nc(N4CCCCC4)n3)n2)cc1 | 10.9% (inactive)
77 | O=C(O)C1CCCN1S(=O)(=O)c1ccc2c(c1)CCC2 (configuration not stated) | 15.4% (inactive)
78 | N#CC1=C(N)OC2=C(C(=O)CCC2)C1C1CC=CCC1 (configuration not stated) | 16.6% (inactive)
79 | O=S(N1CCCCCC1)C12CC3CC(CC(C3)C1)C2 (configuration not stated) | 19.1% (inactive)
80 | O=C(NC1CCCCC1)C1CCCN(S(=O)(=O)c2cccs2)C1 (configuration not stated) | 10.2% (inactive)
81 | C(=C\c1ccccc1)/CSc1nnc(-c2cccnc2)n1Cc1ccco1 | 11.5% (inactive)
82 | Cc1ccnc(N2CCC(C(=O)NC3CCCCCC3)CC2)n1 | 11.5% (inactive)
